In ChEMBL document CHEMBL3616464, “One-pot synthesis of podophyllotoxin-thiourea congeners by employing NH₂SO₃H/NaI: Anticancer activity, DNA topoisomerase-II inhibition, and apoptosis inducing agents” (Bioorg Med Chem Lett, 2015):
Activity calls are given as the source filed them. No cut-off for these calls is given here.

Experiments:
[1] = biological target: DNA topoisomerase 2-alpha (Homo sapiens) (UniProt P11388); experiment: Inhibition of topoisomerase-2 (unknown origin) using kDNA assessed as increase of catenated kDNA level at 100 uM after 10 mins using ethidium bromide staining by agarose gel electrophoresis
Summary of the method: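 Drug-screening kit decatenation assay: catenated DNA incubated with topoisomerase II (5 units) and test agent, with etoposide as reference. Products were resolved by gel and visualised. Inhibition was judged by catenated DNA remaining in the wells, compared with nicked circular, relaxed circular or linear DNA forms.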

[2] = test system: DU-145; experiment: Cytotoxicity against human DU145 cells after 48 hrs by MTT assay; format: functional, cell-based; conditions: DU-145, 48 h
[3] = Cytotoxicity against human RWPE1 cells after 48 hrs by MTT assay; format: cell-based; conditions: RWPE-1, 48 h
[4] = test system: LNCaP; experiment: Cytotoxicity against human LNCAP cells after 48 hrs by MTT assay; format: functional, cell-based
[5] = test system: MDA-MB-231; experiment: Cytotoxicity against human MDA-MB-231 cells after 48 hrs by MTT assay; format: functional, cell-based; conditions: MDA-MB-231, 48 h
[6] = Cytotoxicity against human HGC cells after 48 hrs by MTT assay; format: functional, cell-based
[7] = Therapeutic index, ratio of IC50 for human RWPE1 cells to IC50 for human DU145 cells; format: cell-based; conditions: RWPE1 cells versus DU145 cells, read-out: Ratio IC50
Summary of the method: (§1)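 Selectivity expressed as the fold by which the IC50 in normal prostate epithelial RWPE-1 cells exceeds the IC50 in the prostate cancer line (DU-145 or LNCaP).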

[8] = test system: A549; experiment: Cytotoxicity against human A549 cells after 48 hrs by MTT assay; format: functional, cell-based; conditions: A549, 48 h
[9] = Therapeutic index, ratio of IC50 for human RWPE1 cells to IC50 for human LNCAP cells; format: cell-based; conditions: RWPE1 cells versus LNCAP cells, read-out: Ratio IC50; summary of the method: as §1
[10] = test system: DU-145; experiment: Cell cycle arrest in human DU145 cells assessed as accumulation at G0/G1 phase at 125 nM after 48 hrs by propidium iodide staining (reference value: 43.5%); format: functional
[11] = test system: DU-145; experiment: Induction of apoptosis in human DU145 cells assessed as horseshoe-shaped cells at 125 nM after 48 hrs using acridine orange and ethidium bromide staining by fluorescence microscopic analysis; format: functional, cell-based
Summary of the method: (§2)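 DU-145 cells treated with 125, 250 or 500 nM for 48 h, then stained with acridine orange/ethidium bromide. Nuclear and chromatin morphology scored by fluorescence microscopy. Live cells appear green and late apoptotic nuclei red with EB. Untreated cells serve as control.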

[12] = test system: DU-145; experiment: Induction of apoptosis in human DU145 cells assessed as dead cells at 250 nM after 48 hrs using Annexin-V and propidium iodide staining (reference value: 3.28%); format: functional
[13] = test system: DU-145; experiment: Cell cycle arrest in human DU145 cells assessed as accumulation at G0/G1 phase at 500 nM after 48 hrs by propidium iodide staining (reference value: 43.5%); format: functional
[14] = test system: DU-145; experiment: Induction of apoptosis in human DU145 cells assessed as early apoptotic cells at 125 nM after 48 hrs using Annexin-V and propidium iodide staining (reference value: 1.40%); format: functional
[15] = test system: DU-145; experiment: Induction of apoptosis in human DU145 cells assessed as late apoptotic cells at 500 nM after 48 hrs using Annexin-V and propidium iodide staining (reference value: 9.32%); format: functional
[16] = test system: DU-145; experiment: Induction of apoptosis in human DU145 cells assessed as chromatin condensation at 125 nM after 48 hrs using acridine orange and ethidium bromide staining by fluorescence microscopic analysis; format: functional, cell-based; summary of the method: as §2
[17] = test system: DU-145; experiment: Induction of apoptosis in human DU145 cells assessed as late apoptotic cells at 125 nM after 48 hrs using Annexin-V and propidium iodide staining (reference value: 9.32%); format: functional
[18] = test system: DU-145; experiment: Induction of apoptosis in human DU145 cells assessed as live cells at 500 nM after 48 hrs using Annexin-V and propidium iodide staining (reference value: 86%); format: functional
[19] = test system: DU-145; experiment: Induction of apoptosis in human DU145 cells assessed as late apoptotic cells at 500 nM after 48 hrs by phase-contrast microscopic analysis; format: functional, cell-based
Summary of the method: (§3)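 DU-145 cells treated with 125, 250 or 500 nM for 48 h. Morphology (chromatin condensation, nuclear fragmentation, membrane blebbing, apoptotic bodies) examined under phase-contrast light microscope and compared with untreated control.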

[20] = test system: DU-145; experiment: Induction of apoptosis in human DU145 cells assessed as cell membrane blebbing at 125 to 500 nM after 48 hrs by phase-contrast microscopic analysis; format: functional, cell-based; summary of the method: as §3
[21] = test system: DU-145; experiment: Cell cycle arrest in human DU145 cells assessed as accumulation at G2/M phase at 125 nM after 48 hrs by propidium iodide staining (reference value: 22.5%); format: functional
[22] = test system: DU-145; experiment: Cell cycle arrest in human DU145 cells assessed as accumulation at S phase at 250 nM after 48 hrs by propidium iodide staining (reference value: 9.1%); format: functional
[23] = test system: DU-145; experiment: Cell cycle arrest in human DU145 cells assessed as accumulation at G2/M phase at 500 nM after 48 hrs by propidium iodide staining (reference value: 22.5%); format: functional
[24] = test system: DU-145; experiment: Induction of apoptosis in human DU145 cells assessed as condensed chromatin at 500 nM after 48 hrs using acridine orange and ethidium bromide staining by fluorescence microscopic analysis; format: functional, cell-based; summary of the method: as §2
[25] = test system: DU-145; experiment: Cell cycle arrest in human DU145 cells assessed as accumulation at G2/M phase at 250 nM after 48 hrs by propidium iodide staining (reference value: 22.5%); format: functional
[26] = test system: DU-145; experiment: Induction of apoptosis in human DU145 cells assessed as live cells at 250 nM after 48 hrs using Annexin-V and propidium iodide staining (reference value: 86%); format: functional
[27] = test system: DU-145; experiment: Induction of apoptosis in human DU145 cells assessed as live cells at 125 nM after 48 hrs using Annexin-V and propidium iodide staining (reference value: 86%); format: functional
[28] = test system: DU-145; experiment: Cell cycle arrest in human DU145 cells assessed as accumulation at S phase at 500 nM after 48 hrs by propidium iodide staining (reference value: 9.1%); format: functional
[29] = test system: DU-145; experiment: Induction of apoptosis in human DU145 cells assessed as cell membrane blebbing at 125 nM after 48 hrs using acridine orange and ethidium bromide staining by fluorescence microscopic analysis; format: functional, cell-based; summary of the method: as §2
[30] = test system: DU-145; experiment: Cell cycle arrest in human DU145 cells assessed as accumulation at G0/G1 phase at 250 nM after 48 hrs by propidium iodide staining (reference value: 43.5%); format: functional
[31] = test system: DU-145; experiment: Induction of apoptosis in human DU145 cells assessed as dead cells at 500 nM after 48 hrs using Annexin-V and propidium iodide staining (reference value: 3.28%); format: functional
[32] = test system: DU-145; experiment: Induction of apoptosis in human DU145 cells assessed as reduction of cell population at 500 nM after 48 hrs by phase-contrast microscopic analysis; format: functional, cell-based; summary of the method: as §3
[33] = biological target: DNA topoisomerase 2-alpha (Homo sapiens) (UniProt P11388); experiment: Inhibition of topoisomerase-2 (unknown origin) using kDNA assessed as increase of catenated kDNA level at 50 to 100 uM after 10 mins using ethidium bromide staining by agarose gel electrophoresis
Summary of the method: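 Topoisomerase II drug screening kit, with catenated DNA incubated with topoisomerase II (5 units) and test agent at 50 or 100 µM. Etoposide at 100 µM serves as standard. Products resolved on gel: catenated DNA is retained in the wells, and nicked/relaxed circular and linear forms are distinguished.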

[34] = test system: DU-145; experiment: Induction of apoptosis in human DU145 cells assessed as late apoptotic cells at 250 nM after 48 hrs using Annexin-V and propidium iodide staining (reference value: 9.32%); format: functional
[35] = test system: DU-145; experiment: Induction of apoptosis in human DU145 cells assessed as late apoptotic cells at 500 nM after 48 hrs using acridine orange and ethidium bromide staining by fluorescence microscopic analysis; format: functional, cell-based; summary of the method: as §2
[36] = test system: DU-145; experiment: Induction of apoptosis in human DU145 cells assessed as early apoptotic cells at 250 nM after 48 hrs using Annexin-V and propidium iodide staining (reference value: 1.40%); format: functional
[37] = test system: DU-145; experiment: Induction of apoptosis in human DU145 cells assessed as irregular distribution of chromatin at 250 nM after 48 hrs using acridine orange and ethidium bromide staining by fluorescence microscopic analysis; format: functional, cell-based; summary of the method: as §2
[38] = test system: DU-145; experiment: Cell cycle arrest in human DU145 cells assessed as accumulation at S phase at 125 nM after 48 hrs by propidium iodide staining (reference value: 9.1%); format: functional
[39] = test system: DU-145; experiment: Induction of apoptosis in human DU145 cells assessed as early apoptotic cells at 500 nM after 48 hrs using Annexin-V and propidium iodide staining (reference value: 1.40%); format: functional
[40] = test system: DU-145; experiment: Induction of apoptosis in human DU145 cells assessed as destructive fragmentation of nuclei at 250 nM after 48 hrs using acridine orange and ethidium bromide staining by fluorescence microscopic analysis; format: functional, cell-based; summary of the method: as §2
[41] = test system: DU-145; experiment: Induction of apoptosis in human DU145 cells assessed as chromatin condensation at 125 to 500 nM after 48 hrs by phase-contrast microscopic analysis; format: functional, cell-based; summary of the method: as §3
[42] = test system: DU-145; experiment: Induction of apoptosis in human DU145 cells assessed as nuclear fragmentation at 125 to 500 nM after 48 hrs by phase-contrast microscopic analysis; format: functional, cell-based; summary of the method: as §3
[43] = test system: DU-145; experiment: Induction of apoptosis in human DU145 cells assessed as formation of apoptotic bodies at 125 to 500 nM after 48 hrs by phase-contrast microscopic analysis; format: functional, cell-based; summary of the method: as §3
[44] = test system: DU-145; experiment: Induction of apoptosis in human DU145 cells assessed as dead cells at 125 nM after 48 hrs using Annexin-V and propidium iodide staining (reference value: 3.28%); format: functional

Chain of DNA topoisomerase 2-alpha (Homo sapiens) (P11388 whole entry): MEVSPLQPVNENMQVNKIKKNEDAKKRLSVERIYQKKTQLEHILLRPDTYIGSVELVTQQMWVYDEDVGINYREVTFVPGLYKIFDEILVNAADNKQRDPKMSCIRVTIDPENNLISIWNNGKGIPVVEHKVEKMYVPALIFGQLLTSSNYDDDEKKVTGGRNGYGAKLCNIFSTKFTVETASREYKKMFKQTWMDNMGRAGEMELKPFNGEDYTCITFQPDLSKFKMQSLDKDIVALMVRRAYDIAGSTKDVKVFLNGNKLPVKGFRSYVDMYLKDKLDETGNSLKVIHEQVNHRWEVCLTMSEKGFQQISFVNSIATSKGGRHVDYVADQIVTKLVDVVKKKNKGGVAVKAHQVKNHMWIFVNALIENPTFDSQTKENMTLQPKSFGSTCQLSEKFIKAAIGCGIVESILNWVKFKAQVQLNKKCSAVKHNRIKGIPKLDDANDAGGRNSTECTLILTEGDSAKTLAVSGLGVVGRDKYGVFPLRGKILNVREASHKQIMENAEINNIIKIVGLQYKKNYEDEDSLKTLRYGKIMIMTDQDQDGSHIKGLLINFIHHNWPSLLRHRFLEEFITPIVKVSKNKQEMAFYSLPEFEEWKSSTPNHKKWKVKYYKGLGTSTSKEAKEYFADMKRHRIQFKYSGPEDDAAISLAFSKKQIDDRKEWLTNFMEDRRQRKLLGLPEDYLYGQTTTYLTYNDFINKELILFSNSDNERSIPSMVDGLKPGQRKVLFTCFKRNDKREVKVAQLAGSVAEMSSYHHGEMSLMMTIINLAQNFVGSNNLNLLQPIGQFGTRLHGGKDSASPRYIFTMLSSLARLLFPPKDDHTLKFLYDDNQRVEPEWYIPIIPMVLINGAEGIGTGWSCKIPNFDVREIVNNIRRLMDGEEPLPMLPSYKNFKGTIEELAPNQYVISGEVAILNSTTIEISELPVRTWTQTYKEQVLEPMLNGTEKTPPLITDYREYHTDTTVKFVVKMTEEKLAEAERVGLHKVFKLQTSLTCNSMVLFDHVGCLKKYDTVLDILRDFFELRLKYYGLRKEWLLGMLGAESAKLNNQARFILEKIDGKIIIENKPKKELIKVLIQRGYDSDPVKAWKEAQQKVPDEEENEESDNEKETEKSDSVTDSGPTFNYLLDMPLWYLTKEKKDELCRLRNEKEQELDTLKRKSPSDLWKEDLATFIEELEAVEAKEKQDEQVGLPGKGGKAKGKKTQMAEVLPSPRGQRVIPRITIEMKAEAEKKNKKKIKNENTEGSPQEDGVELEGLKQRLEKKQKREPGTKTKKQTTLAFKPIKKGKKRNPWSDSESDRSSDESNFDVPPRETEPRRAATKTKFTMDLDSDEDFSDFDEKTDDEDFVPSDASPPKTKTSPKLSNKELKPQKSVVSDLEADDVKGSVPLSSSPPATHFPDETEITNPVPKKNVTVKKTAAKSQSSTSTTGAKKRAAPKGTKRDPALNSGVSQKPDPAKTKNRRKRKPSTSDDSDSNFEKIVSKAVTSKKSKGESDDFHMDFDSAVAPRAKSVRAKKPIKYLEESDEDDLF

## COc1cc([C@@H]2c3cc4c(cc3[C@@H](NC(=S)Nc3ccc(C(F)(F)F)cc3)[C@H]3COC(=O)[C@H]23)OCO4)cc(OC)c1OC
[1]
  inhibition: Active
[2]
  IC50: 1.96 µM
[3]
  IC50: 16.9 µM
[4]
  IC50: 3.56 µM
[5]
  IC50: 7.58 µM
[6]
  IC50: 56.8 µM
[7]
  selectivity ratio: 8.6
[8]
  IC50: 14.8 µM
[9]
  selectivity ratio: 4.7

## COc1ccc(NC(=S)N[C@@H]2c3cc4c(cc3[C@@H](c3cc(OC)c(OC)c(OC)c3)[C@H]3C(=O)OC[C@@H]32)OCO4)cc1
[10]
  Activity: 33.5%
[11]
  Activity: Active
[12]
  Activity: 2.3%
[13]
  Activity: 27.8%
[14]
  Activity: 5.31%
[15]
  Activity: 26.68%
[16]
  Activity: Active
[17]
  Activity: 16.75%
[18]
  Activity: 27.87%
[19]
  Activity: Active
[2]
  IC50: 0.5 µM
[20]
  Activity: Active
[21]
  Activity: 27.9%
[3]
  IC50: 40.9 µM
[22]
  Activity: 30.8%
[23]
  Activity: 41.7%
[24]
  Activity: Active
[25]
  Activity: 26.3%
[4]
  IC50: 17.6 µM
[26]
  Activity: 59.8%
[27]
  Activity: 74.57%
[5]
  IC50: 18 µM
[28]
  Activity: 14.8%
[29]
  Activity: Active
[6]
  IC50: 3.85 µM
[30]
  Activity: 28.4%
[31]
  Activity: 1.07%
[32]
  Activity: Active
[33]
  inhibition: Active
[34]
  Activity: 22.55%
[35]
  Activity: Active
[36]
  Activity: 15.35%
[37]
  Activity: Active
[7]
  selectivity ratio: 81.7
[38]
  Activity: 19.5%
[8]
  IC50: 37.6 µM
[39]
  Activity: 44.38%
[40]
  Activity: Active
[41]
  Activity: Active
[42]
  Activity: Active
[43]
  Activity: Active
[9]
  selectivity ratio: 2.3
[44]
  Activity: 3.38%
